Data on nine compounds can be found in ChEMBL document CHEMBL1142286, “2-Oxo-tetrahydro-1,8-naphthyridines as selective inhibitors of malarial protein farnesyltransferase and as anti-malarials” (Bioorg Med Chem Lett, 2008).

The species entered for data set [1] is Rattus norvegicus. As to the kind of experiment: Inhibition of rat protein farnesyltransferase at 500 nM.
For data set [2], the system named is Plasmodium falciparum. As to the kind of experiment: Inhibition of Plasmodium falciparum protein farnesyltransferase at 50 nM.
Data set [3] deals with Plasmodium falciparum. In words: Antimalarial activity against chloroquine-resistant Plasmodium falciparum K1 in human red blood cells after 48 hrs. The conditions noted are these: K1, 48 h, read-out: ED50 (the source's name). Type of data set: functional. In outline: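 Parasites grown in red blood cell cultures; ED50 is the concentration that inhibits parasite growth by 50%.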

Data set [4] relates to Plasmodium falciparum. In words: Inhibition of Plasmodium falciparum protein farnesyltransferase at 0.5 nM.
Data set [5] is filed under the species Rattus norvegicus. In words: Inhibition of rat protein farnesyltransferase at 50 nM.
For data set [6], the species on record is Rattus norvegicus. As to the kind of experiment: Inhibition of rat protein geranylgeranyltransferase 1 at 1 uM. In outline: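 Run like the rat PFT assay, but with rat PGGT-I (5 ng), H-Ras-CVLL peptide as substrate, and [3H]geranylgeranyl pyrophosphate as donor. Read-out is percent inhibition at a single inhibitor concentration.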
For data set [7], the species on record is Rattus norvegicus. In words: Inhibition of rat protein farnesyltransferase at 5 nM.
For data set [8], the system named is Plasmodium falciparum. As to the kind of experiment: Inhibition of Plasmodium falciparum protein farnesyltransferase at 5 nM.
Data set [9] has as its system Plasmodium falciparum. As to the kind of experiment: Antimalarial activity against chloroquine-sensitive Plasmodium falciparum 3D7 in human red blood cells after 48 hrs. The conditions noted are these: 3D7, 48 h, read-out: ED50 (the source's name). In kind it is functional. The method in brief:
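P. falciparum strain 3D7 (chloroquine-sensitive) grown in red blood cell cultures. ED50 was taken as the compound concentration that inhibits parasite growth by 50%.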

Data set [10] in a line: (§1) Metabolic stability assessed as half life in mouse liver microsomes. In kind it is ADME, Microsome. The conditions noted are these: liver microsomes. In outline: (§2)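 Compound incubated with mouse liver microsomes. Half-time is for the loss of parent compound, in minutes.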
The test system of data set [11] is Plasmodium falciparum. As to the kind of experiment: Inhibition of Plasmodium falciparum protein farnesyltransferase at 500 nM.
For data set [12], the species on record is Rattus norvegicus. In words: Inhibition of rat protein farnesyltransferase at 0.5 nM.
The species named for data set [13] is Rattus norvegicus. In words: Inhibition of rat protein farnesyltransferase at 5000 nM.
In the next data set the test system is Liver. Described as §1. Type of data set: ADME, Microsome. The conditions noted are these: microsomes. In outline:
as §2

The test system of data set [14] is Plasmodium falciparum. In words: Antimalarial activity against Plasmodium falciparum. In kind it is functional. The following applies: read-out: ED50. The method in brief:
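P. falciparum parasites (chloroquine-sensitive strain 3D7 and chloroquine-resistant strain K1) were grown in red blood cell cultures with compound. ED50 is the concentration giving 50% inhibition of parasite growth, in nM.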

One may read the inhibition as the percentage by which the read-out fell short of the control. Broadly, the half-life is the time needed for the level to fall by half in the phase considered. For the compound `Cn1cnc(S(=O)(=O)N(Cc2ccc(S(C)(=O)=O)cc2)C2Cc3cc(C#N)cnc3N(Cc3cncn3C)C2=O)c1` (configuration not stated), the inhibition in the data set filed under Rattus norvegicus [1] was 9%; in the data set on Plasmodium falciparum [2], 98%; in the data set with Plasmodium falciparum [4], 27%; in the data set listed under Rattus norvegicus [5], 0%; in the data set listed under Rattus norvegicus [6], 0%; in the data set filed under Rattus norvegicus [7] it was 0%. The inhibition came to 80% with Plasmodium falciparum [8], 99% in the data set on Plasmodium falciparum [11], 0% in the data set listed under Rattus norvegicus [12] and 47% in the data set filed under Rattus norvegicus [13]. In addition, the EC50 was 300 nM in the data set on Plasmodium falciparum [3] and 420 nM in the data set with Plasmodium falciparum [9]. Further, the half-life in [10] was determined as 52 min.
On to `Cn1cnc(S(=O)(=O)N(Cc2ccc(S(C)(=O)=O)cc2)C2Cc3cc(C#N)ccc3N(Cc3cncn3C)C2)c1` (configuration not stated), for which, in the data set with Liver, the t1/2 turned out to be 15.6 min.
Take `COC(=O)N1CCC(CN(C2Cc3cc(C#N)cnc3N(Cc3cncn3C)C2=O)S(=O)(=O)c2ccccn2)CC1` (configuration not stated): the inhibition came out at 88% in the data set on Plasmodium falciparum [2], 0% in the data set with Plasmodium falciparum [4], 16% in the data set on Plasmodium falciparum [8] and 97% with Plasmodium falciparum [11]. In addition, the EC50 is 310 nM with Plasmodium falciparum [3] and 320 nM in the data set on Plasmodium falciparum [9].
With `COC(=O)N1CCC(CN(C2Cc3cc(C#N)ccc3N(Cc3cncn3C)C2)S(=O)(=O)c2ccccn2)CC1` (configuration not stated), in the data set on Plasmodium falciparum [14], the EC50 amounted to 320 nM. The half-life in [10] amounted to 5.4 min.
On to `COC(=O)N1CCC(CN(C2Cc3cc(C#N)ccc3N(Cc3cncn3C)C2)S(=O)(=O)c2cn(C)cn2)CC1` (configuration not stated), for which the half-life in data set [10] was 3.8 min.
On to `Cn1cncc1CN1C(=O)C(N(Cc2ccc(S(C)(=O)=O)cc2)S(=O)(=O)c2ccccn2)Cc2cc(C#N)cnc21` (configuration not stated), for which the inhibition in the data set with Plasmodium falciparum [2] turned out to be 48%; with Plasmodium falciparum [4], 0%; in the data set on Plasmodium falciparum [8] it was 3%; with Plasmodium falciparum [11], 91%. Besides, the EC50 with Plasmodium falciparum [3] was > 5000 nM; in the data set on Plasmodium falciparum [9] it was 3100 nM. In addition, in [10], the half-life came to 15 min.
Consider `Cn1cnc(S(=O)(=O)NC2Cc3cc(C#N)cnc3N(Cc3cncn3C)C2=O)c1` (configuration not stated), for which the inhibition came to 0% in the data set listed under Rattus norvegicus [1]; 66% in the data set on Plasmodium falciparum [2]; 15% in the data set on Plasmodium falciparum [4]; 1% in the data set filed under Rattus norvegicus [5]; 0% in the data set filed under Rattus norvegicus [6]; 0% in the data set listed under Rattus norvegicus [7]. Moreover, the inhibition came to 32% with Plasmodium falciparum [8], 94% in the data set with Plasmodium falciparum [11], 0% in the data set filed under Rattus norvegicus [12] and 39% in the data set filed under Rattus norvegicus [13]. Further, the EC50 in the data set on Plasmodium falciparum [3] and with Plasmodium falciparum [9] was > 5000 nM throughout.
As for `COC(=O)N1CCC(CN(C2Cc3cc(C#N)cnc3N(Cc3cncn3C)C2=O)S(=O)(=O)c2cn(C)cn2)CC1` (configuration not stated), the inhibition turned out to be 71% in the data set filed under Rattus norvegicus [1]; 95% in the data set on Plasmodium falciparum [2]; 33% in the data set with Plasmodium falciparum [4]; 28% in the data set filed under Rattus norvegicus [5]; 5% in the data set filed under Rattus norvegicus [6]; 7% in the data set listed under Rattus norvegicus [7]. For the same compound, the inhibition with Plasmodium falciparum [8] is 71%; with Plasmodium falciparum [11], 98%; in the data set filed under Rattus norvegicus [12], 0%; in the data set listed under Rattus norvegicus [13], 85%. Moreover, the EC50 in the data set on Plasmodium falciparum [3] turned out to be 175 nM; in the data set on Plasmodium falciparum [9] it was 350 nM. Further, the half-life in data set [10] was > 120 min.
In the case of `Cn1cnc(S(=O)(=O)NC2Cc3cc(Br)cnc3N(Cc3cncn3C)C2=O)c1` (configuration not stated), the inhibition worked out at 8% in the data set listed under Rattus norvegicus [1]; 28% with Plasmodium falciparum [2]; 0% in the data set on Plasmodium falciparum [4]; 8% in the data set listed under Rattus norvegicus [5]; 16% in the data set filed under Rattus norvegicus [6]; 5% in the data set listed under Rattus norvegicus [7]. The inhibition with Plasmodium falciparum [8] was 0%; in the data set with Plasmodium falciparum [11] it was 74%; in the data set filed under Rattus norvegicus [12], 0%; in the data set filed under Rattus norvegicus [13], 51%. For the same compound, the EC50 in the data set with Plasmodium falciparum [3] and with Plasmodium falciparum [9] was > 5000 nM in each case.
